Experiments:
HepG2 = test: Cytotoxicity against human HepG2 cells by MTT assay; type: cell-based
How it was run: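 HepG2 cells were seeded at 5 × 10³ cells/well in RPMI and pre-incubated for 24 h. Compound was added at various concentrations and incubated for 72 h. MTT (5 mg/mL in PBS) was then added in serum-free medium for 2 h at 37 °C in 6% CO₂. Formazan was dissolved in DMSO and A570 read against a 630 nm reference. Viability was expressed as % of untreated control, and the 50% cytotoxic concentration taken from the dose–response curve. Values are the mean of three independent experiments.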

Plasmodium falciparum [1] = test: Antiplasmodial activity against chloroquinone-resistant Plasmodium falciparum W2; type: functional, organism-based
[2] = Selectivity index, ratio of IC50 for human THP1 cells to IC50 for Plasmodium falciparum W2; type: functional, THP-1
How it was run: (§1)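 SI = human-cell IC50 divided by P. falciparum W2 IC50. Each IC50 is the mean of three independent experiments.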

[3] = Selectivity index, ratio of IC50 for human HepG2 cells to IC50 for Plasmodium falciparum W2; type: functional; how it was run: as §1
[4] = (§2) Cytotoxicity against human THP1 cells by MTT assay; type: cell-based, THP-1; conditions: human, THP-1 cells; read-out: LC50 (the source's name)
How it was run: (§3)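 Cells seeded at 5 × 10³/well in RPMI and pre-incubated 24 h, then exposed to a range of compound concentrations for 72 h. MTT was added in serum-free medium for 2 h at 37 °C, and the formazan was dissolved in DMSO. Absorbance was read at 570 nm against a 630 nm reference. Viability was taken as % of untreated control, and IC50 came from the dose–response curve (mean of three independent experiments).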

THP-1 = test: as §2; type: cell-based; conditions: Homo sapiens, THP-1; how it was run: as §3
Plasmodium falciparum [5] = test: Antiplasmodial activity against chloroquinone-sensitive Plasmodium falciparum 3D7; type: functional, organism-based

For `ClC(Cl)(Cl)c1nc(-c2ccccc2)c2ccccc2n1`, the IC50 (HepG2) was greater than 125 µM, the IC50 (Plasmodium falciparum [1]) was 8 µM and the “Ratio IC50” value [2] was 15.6. The “Ratio IC50” value [3] was greater than 15.6, the CC50 [4] was greater than 500 µM and the IC50 (THP-1) was 125 µM. It also gave an IC50 (Plasmodium falciparum [5]) of 20.4 µM.
In the case of `FC(F)(F)c1cccc(-c2nc(C(Cl)(Cl)Cl)nc3ccccc23)c1`, the IC50 (HepG2) is reported as greater than 125 µM, the IC50 (Plasmodium falciparum [1]) is reported as 40.4 µM and the “Ratio IC50” value [2] is reported as 1.9. The “Ratio IC50” value [3] was greater than 3.1, the CC50 [4] was greater than 500 µM and the IC50 (THP-1) was 78.6 µM. For the same compound, the IC50 (Plasmodium falciparum [5]) was 36.6 µM.
In the case of `Cc1nc(-c2ccccc2)c2ccccc2n1`, the IC50 (HepG2) is reported as greater than 125 µM, the IC50 (Plasmodium falciparum [1]) is reported as 62.4 µM and the “Ratio IC50” value [2] is reported as 2. The “Ratio IC50” value [3] was greater than 2, the CC50 [4] was greater than 500 µM and the IC50 (THP-1) was 125 µM. For the same compound, the IC50 (Plasmodium falciparum [5]) was greater than 125 µM.
With `COc1cc(-c2nc(C(Cl)(Cl)Cl)nc3ccccc23)cc(OC)c1OC` the IC50 (HepG2) was greater than 125 µM, the IC50 (Plasmodium falciparum [1]) was 28.9 µM and the “Ratio IC50” value [2] was greater than 8.7. For the same compound, the “Ratio IC50” value [3] was greater than 4.3, the CC50 [4] was greater than 250 µM and the IC50 (THP-1) was greater than 250 µM. It also gave an IC50 (Plasmodium falciparum [5]) of 23.3 µM.
In the case of `COc1ccc(-c2nc(C(Cl)(Cl)Cl)nc3ccccc23)cc1`, the IC50 (HepG2) is reported as 125 µM, the IC50 (Plasmodium falciparum [1]) is reported as 10.9 µM and the “Ratio IC50” value [2] is reported as 22.9. For the same compound, the “Ratio IC50” value [3] was 11.5, the CC50 [4] was greater than 250 µM and the IC50 (THP-1) was 250 µM. For the same compound, the IC50 (Plasmodium falciparum [5]) was 25 µM.
With `Cc1ccc(-c2nc(C(Cl)(Cl)Cl)nc3ccccc23)s1` the IC50 (HepG2) was 25 µM, the IC50 (Plasmodium falciparum [1]) was 8.7 µM and the “Ratio IC50” value [2] was 5.7. For the same compound, the “Ratio IC50” value [3] was 2.9, the CC50 [4] was 125 µM and the IC50 (THP-1) was 50 µM. It also gave an IC50 (Plasmodium falciparum [5]) of 24 µM.
With `Clc1ccc(-c2nc(C(Cl)(Cl)Cl)nc3ccccc23)cc1` the IC50 (HepG2) was greater than 125 µM, the IC50 (Plasmodium falciparum [1]) was 4.7 µM and the “Ratio IC50” value [2] was 15.6. For the same compound, the “Ratio IC50” value [3] was greater than 26.6, the CC50 [4] was greater than 500 µM and the IC50 (THP-1) was 73.2 µM. It also gave an IC50 (Plasmodium falciparum [5]) of 2.2 µM.
In the case of `ClC(Cl)(Cl)c1nc(-c2ccco2)c2ccccc2n1`, the IC50 (HepG2) is reported as greater than 125 µM, the IC50 (Plasmodium falciparum [1]) is reported as 20.2 µM and the “Ratio IC50” value [2] is reported as 3.1. For the same compound, the “Ratio IC50” value [3] was greater than 6.2, the CC50 [4] was greater than 500 µM and the IC50 (THP-1) was 61.6 µM. It also gave an IC50 (Plasmodium falciparum [5]) of 30 µM.
With `Fc1ccc(-c2nc(C(Cl)(Cl)Cl)nc3ccccc23)cc1` the IC50 (HepG2) was greater than 125 µM, the IC50 (Plasmodium falciparum [1]) was 2.5 µM and the “Ratio IC50” value [2] was 50. The “Ratio IC50” value [3] was greater than 50, the CC50 [4] was 500 µM and the IC50 (THP-1) was 125 µM. It also gave an IC50 (Plasmodium falciparum [5]) of 3 µM.
Work on `C[C@H]1c2cccc(O)c2C(=O)C2=C(O)[C@]3(O)C(=O)C(C(N)=O)=C(O)[C@@H](N(C)C)[C@@H]3[C@@H](O)[C@@H]21` [DOXYCYCLINE] yielded an IC50 (Plasmodium falciparum [1]) of 9 µM.
For `C/N=C(\NC)c1nc(-c2ccccc2)c2ccccc2n1.Cl`, the IC50 (HepG2) was greater than 125 µM, the IC50 (Plasmodium falciparum [1]) was greater than 100 µM and the “Ratio IC50” value [2] was 5. For the same compound, the Ratio IC50 [3] was less than 1.25, the CC50 [4] was greater than 500 µM and the IC50 (THP-1) was greater than 500 µM. It also gave an IC50 (Plasmodium falciparum [5]) greater than 100 µM.
`CCN(CC)CCCC(C)Nc1ccnc2cc(Cl)ccc12` (centres undefined) [CHLOROQUINE] gave an IC50 (HepG2) of 30 µM.
For `ClC(Cl)(Cl)c1nc(-c2ccc3ccccc3c2)c2ccccc2n1`, the IC50 (HepG2) was greater than 125 µM, the IC50 (Plasmodium falciparum [1]) was 8.1 µM and the “Ratio IC50” value [2] was greater than 61.7. The “Ratio IC50” value [3] was greater than 15.4, the CC50 [4] was greater than 500 µM and the IC50 (THP-1) was greater than 500 µM. For the same compound, the IC50 (Plasmodium falciparum [5]) was 23.3 µM.
In the case of `Clc1nc(C(Cl)(Cl)Cl)nc2ccccc12`, the IC50 (HepG2) is reported as greater than 125 µM, the IC50 (Plasmodium falciparum [1]) is reported as 54.5 µM and the “Ratio IC50” value [2] is reported as greater than 9.2. For the same compound, the “Ratio IC50” value [3] was greater than 2.3, the CC50 [4] was greater than 500 µM and the IC50 (THP-1) was greater than 500 µM. The IC50 (Plasmodium falciparum [5]) was 73.2 µM.
In the case of `COc1cccc2c1C(=O)c1c(O)c3c(c(O)c1C2=O)C[C@@](O)(C(=O)CO)C[C@@H]3O[C@H]1C[C@H](N)[C@H](O)[C@H](C)O1` [DOXORUBICIN], the IC50 (HepG2) is reported as 0.2 µM, the CC50 [4] is reported as 2.5 µM and the IC50 (THP-1) is reported as 0.05 µM.

From ChEMBL document CHEMBL1143259, “Synthesis and antiplasmodial activity of new 4-aryl-2-trichloromethylquinazolines” (Bioorg Med Chem Lett, 2008)
